# Source: PubChem BioAssay
# Active and inactive are the calls of the source.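 Rule for the calls, unless noted: active = viability at or below 30% in both replicate assays; inconclusive = viability at or below 30% in just one of the two assays; inactive = the rest.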
# What was measured:
# [1] = reducers of endogenous Her2 protein level, primary screen, SKBR3 breast tumor cells, AlphaScreen, ATP viability (AID 461;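 active = Her2 level under about 52% in both replicate screens, with viability over 70% of control, limit read from the data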;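 for Her2 level: lower value means less Her2 protein in the cells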;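 for viability: percent of carrier control wells set as 100% viability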); details: 18-24 h, measured here: SKBR3 viability, ATP luminescence, at 10 µM
# [2] = molecular target: Receptor tyrosine-protein kinase erbB-2 (Homo sapiens) (UniProt P04626); assay: as above; details: 18-24 h, at 10 µM, stronger effect = lower value
# Sequence of Receptor tyrosine-protein kinase erbB-2 (Homo sapiens) (P04626 whole entry, looked up): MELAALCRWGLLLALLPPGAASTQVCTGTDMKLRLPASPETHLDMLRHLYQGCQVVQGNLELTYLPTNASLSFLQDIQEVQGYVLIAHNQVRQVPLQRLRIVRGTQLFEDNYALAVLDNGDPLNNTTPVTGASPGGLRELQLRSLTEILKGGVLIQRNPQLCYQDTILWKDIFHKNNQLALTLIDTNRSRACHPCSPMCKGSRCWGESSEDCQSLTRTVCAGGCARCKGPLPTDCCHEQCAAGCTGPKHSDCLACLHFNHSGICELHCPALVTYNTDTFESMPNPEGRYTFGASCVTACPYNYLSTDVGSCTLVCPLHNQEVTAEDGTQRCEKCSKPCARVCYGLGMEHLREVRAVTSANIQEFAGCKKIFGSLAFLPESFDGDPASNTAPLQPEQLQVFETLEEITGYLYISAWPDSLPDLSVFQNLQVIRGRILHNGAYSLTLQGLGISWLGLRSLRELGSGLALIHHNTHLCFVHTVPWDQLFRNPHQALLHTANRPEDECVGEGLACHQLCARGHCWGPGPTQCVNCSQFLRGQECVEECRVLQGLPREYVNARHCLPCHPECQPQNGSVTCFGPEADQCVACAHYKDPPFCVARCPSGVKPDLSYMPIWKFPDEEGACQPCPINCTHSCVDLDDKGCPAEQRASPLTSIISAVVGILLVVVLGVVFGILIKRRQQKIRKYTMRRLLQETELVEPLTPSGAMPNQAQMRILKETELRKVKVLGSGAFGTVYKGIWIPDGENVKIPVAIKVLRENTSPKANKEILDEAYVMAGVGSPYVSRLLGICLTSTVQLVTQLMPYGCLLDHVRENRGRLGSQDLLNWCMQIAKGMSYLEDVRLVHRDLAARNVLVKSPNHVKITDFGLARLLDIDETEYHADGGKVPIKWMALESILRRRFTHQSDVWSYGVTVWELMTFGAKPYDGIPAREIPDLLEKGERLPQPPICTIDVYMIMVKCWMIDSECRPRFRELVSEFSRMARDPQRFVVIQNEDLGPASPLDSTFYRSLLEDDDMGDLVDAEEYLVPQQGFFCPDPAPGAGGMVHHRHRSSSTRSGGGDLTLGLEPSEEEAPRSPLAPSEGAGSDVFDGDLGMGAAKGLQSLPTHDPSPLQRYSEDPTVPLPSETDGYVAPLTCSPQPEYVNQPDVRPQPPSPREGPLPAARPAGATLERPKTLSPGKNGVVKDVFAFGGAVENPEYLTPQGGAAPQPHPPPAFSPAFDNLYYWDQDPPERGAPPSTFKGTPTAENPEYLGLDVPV
# [3] = SK-BR-3 cell growth inhibitors, pilot screen, 24 h, human (AID 572;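 active = viability at or below 10% of carrier control in both of two separate runs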;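 note: compound exposure lasted between 18 and 24 h rather than exactly 24 h; 100% = carrier-treated control wells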); details: SK-BR-3 viability, CellTiter-Glo luminescence, at 10 µM, stronger effect = lower value
# [4] = HUVEC growth inhibition – cell-based, human, primary screen (AID 575); details: HUVEC proliferation, CellTiter-Glo luminescence, 72 h; at 10 µM; stronger effect = lower value;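 note: 100% = median of untreated cell wells with 0.1% DMSO on each plate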
# How it was run: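 Test system – primary HUVEC, no more than 12 passages · Dosing – one dose, 10 µM final, 0.1% DMSO · Times – 72 h treatment at 37 °C · Measured by – ATP-based CellTiter-Glo luminescent read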
# [5] = growth inhibitors of H69AR lung tumor, primary screen, human, duplicate replicates (AID 580;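 active = viability at or under a set limit in both replicates, limit being median viability minus 3 SD, cut at about 48% in these data, passing the limit was not always enough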;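 note: 100% = mean luminescence of untreated wells and 0% = no signal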); details: H69AR lung tumor cells viability, ATP luminescence, 72 h; at 10 µM; stronger effect = lower value
# [6] = reversal of MRP1-mediated doxorubicin resistance, pilot screen, H69AR cells, doxorubicin co-treatment (AID 601;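 active = viability loss from added drug above about 55%, and viability with drug at most 40%, in both replicates, limit read from the data, passing the limit was not always enough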); details: CellTiter-Glo, 72 h, at 10 µM; for differential viability (reversal): stronger effect = higher value
# [7] = 384-well plate pilot, post-Golgi transport modulator project, inhibition of yeast transport mutant growth (AID 636; in the data active = inhibition above about 31%); details: absorbance 615 nm, about 18 h, stronger effect = higher value
# [8] = growth suppression of yeast trafficking mutant, preliminary HTS, modulators of trafficking downstream of Golgi apparatus project, 1536-format plate, OD 615 nm (AID 637; in the data active = inhibition above about 30%); details: yeast transport mutant growth, absorbance 615 nm, 18 h; stronger effect = higher value
# [9] = H69AR cells + 2 uM doxorubicin, measured here: viability with 2 uM doxorubicin, stronger effect = lower value
# [10] = H69AR cells, compound alone cytotoxicity
Structure (SMILES),viability [1] [%],Her2 level [2],viability [3],viability [4],viability [5],differential viability (reversal) ([6]; H69AR cells + 2 uM doxorubicin),"viability [6, 9] [%]","viability [6, 10] [%]",inhibition [7],inhibition [8]
O=C(NC1CCCC1)c1ccc(S(=O)(=O)N2CCCC2)cc1,107,120% (inactive),107% (inactive),103% (inactive),87.6% (inactive),-7.37% (inactive),95,87.6,-1.08% (inactive),0.83% (inactive)
COc1ccc(NC(=O)CN2CCCCC2)cc1,108,108% (inactive),108% (inactive),90.2% (inactive),88.2% (inactive),5.94% (inactive),82.3,88.2,-5.58% (inactive),-10% (inactive)
COc1ccc2nc(C)cc(N3CCOCC3)c2c1,128,101% (inactive),128% (inactive),101% (inactive),93.1% (inactive),-3.77% (inactive),96.9,93.1,-3.68% (inactive),9.67% (inactive)
CCn1c(=N)n(CC(O)c2ccco2)c2ccccc21 (stereo not given),94.5,119% (inactive),94.5% (inactive),116% (inactive),90.4% (inactive),10.3% (inactive),80.1,90.4,-4.49% (inactive),4.67% (inactive)
CC(=O)c1cccc(S(=O)(=O)NCC(c2ccco2)N2CCCCC2)c1 (stereo not given),101,80% (inactive),101% (inactive),96% (inactive),99.4% (inactive),11.9% (inactive),87.5,99.4,-0.91% (inactive),-7.3% (inactive)
C=CCc1cccc2cc(C(=O)NCc3cccnc3)c(=O)oc12,97.5,112% (inactive),97.5% (inactive),95% (inactive),95% (inactive),4.88% (inactive),90.1,95,-0.52% (inactive),-9.33% (inactive)
CCN(C1CCCCC1)S(=O)(=O)c1ccc(OC)c(C)c1,99,108% (inactive),99% (inactive),91.5% (inactive),93.1% (inactive),15.7% (inactive),77.4,93.1,-7.92% (inactive),-13% (inactive)
O=C(CSc1nnc(Cn2cnc3ccccc32)o1)c1ccccc1,124,86.5% (inactive),124% (inactive),61.8% (inactive),73.3% (inactive),-9.91% (inactive),83.2,73.3,-6.84% (inactive),3.49% (inactive)
CCCN(Cc1cc2ccc(C)cc2[nH]c1=O)C(=O)c1cccnc1,87,93% (inactive),87% (inactive),89.3% (inactive),87.4% (inactive),-2.29% (inactive),89.7,87.4,0% (inactive),-3.28% (inactive)
CC(=O)N(C(C)=O)c1cccc2c(N(C(C)=O)C(C)=O)cccc12,106,94% (inactive),106% (inactive),97.4% (inactive),91.7% (inactive),-2.88% (inactive),94.5,91.7,-4.29% (inactive),-6% (inactive)
O=C(NCCCn1ccnc1)c1csc2ccccc12,84.5,89.5% (inactive),84.5% (inactive),95.4% (inactive),97.5% (inactive),11.9% (inactive),85.6,97.5,-3.03% (inactive),3.67% (inactive)
COc1cc(C)c(-c2cc(C(=O)O)c(C)o2)cc1C(C)C,99.5,88% (inactive),99.5% (inactive),95.7% (inactive),91.8% (inactive),6.8% (inactive),85,91.8,-3.87% (inactive),-5.4% (inactive)
COc1ccc(Cc2noc(-c3ccc(C)cc3)n2)cc1,91,131% (inactive),91% (inactive),90.1% (inactive),91.2% (inactive),14.9% (inactive),76.3,91.2,4.87% (inactive),45.8% (active)
Cc1cc(NC(=O)CSc2ccc3nnc(-c4cccc(F)c4)n3n2)no1,108,102% (inactive),108% (inactive),103% (inactive),94.6% (inactive),8.17% (inactive),86.4,94.6,-4.19% (inactive),-4.17% (inactive)
COCCn1c(SCC(=O)Nc2cccc(OC)c2)nnc1-c1ccccc1,101,99.5% (inactive),101% (inactive),90.1% (inactive),103% (inactive),6.8% (inactive),96.6,103,-3.51% (inactive),4.43% (inactive)
O=C(Nc1cccc(C(F)(F)F)c1)c1ccco1,129,79.5% (inactive),129% (inactive),95.9% (inactive),103% (inactive),19.4% (inactive),84,103,-5.33% (inactive),8.52% (inactive)
